Experimental data from ChEMBL document CHEMBL1152716, “Stereoselective synthesis of bioactive isosteviol derivatives as alpha-glucosidase inhibitors” (Bioorg Med Chem, 2009).

Test: Inhibition of yeast alpha glucosidase after 30 mins
Parameters: species or system Saccharomyces cerevisiae
How it was run: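 Baker's yeast α-glucosidase (0.04 U/mL) preincubated 30 min with inhibitor in 0.067 M K2HPO4/KH2PO4 buffer, pH 6.8, at 37 °C; inhibitor and substrate dissolved in DMSO, final DMSO 10%. Reaction started with 0.5 mM substrate, run 5 min at 37 °C, quenched with 0.1 M Na2CO3 (pH 9.8). Absorbance at 405 nm read immediately as hydrolysis rate; triplicate.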

Row | IC50 [µM] | SMILES
1 | > 200 | CCOC(=O)[C@]1(C)CCC[C@@]2(C)[C@@H]3CC[C@@]4(C)C[C@]3(CC[C@@H]21)CC4=O
2 | 86.2 | CCOC(=O)[C@]1(C)CCC[C@@]2(C)[C@@H]3CC[C@@]4(C)C[C@]3(CC[C@@H]21)[C@H](CO)[C@H]4O
3 | 85.4 | CCCOC(=O)[C@]1(C)CCC[C@@]2(C)[C@@H]3CC[C@@]4(C)C[C@]3(CC[C@@H]21)[C@H](CO)[C@H]4O
4 | 87.2 | CCCCOC(=O)[C@]1(C)CCC[C@@]2(C)[C@@H]3CC[C@@]4(C)C[C@]3(CC[C@@H]21)[C@H](CO)[C@H]4O
5 | 102 | CC(C)COC(=O)[C@]1(C)CCC[C@@]2(C)[C@@H]3CC[C@@]4(C)C[C@]3(CC[C@@H]21)[C@H](CO)[C@H]4O
6 | 114 | CC(C)(C)OC(=O)[C@]1(C)CCC[C@@]2(C)[C@@H]3CC[C@@]4(C)C[C@]3(CC[C@@H]21)[C@H](CO)[C@H]4O
7 | 116 | CC(C)CCOC(=O)[C@]1(C)CCC[C@@]2(C)[C@@H]3CC[C@@]4(C)C[C@]3(CC[C@@H]21)[C@H](CO)[C@H]4O
8 | > 200 | C[C@]12CC[C@H]3[C@]4(C)CCC[C@@](C)(C(=O)OCCO)[C@H]4CC[C@@]3(C1)[C@H](CO)[C@H]2O
9 | 96.5 | COC(=O)[C@]1(C)CCC[C@@]2(C)[C@@H]3CC[C@@]4(C)C[C@]3(CC[C@@H]21)[C@H](CO)[C@H]4O
10 | > 200 | C[C@@]12CC[C@@H]3[C@@](CC[C@H]4[C@@]3(C)CCC[C@@]4(C)C(=O)O)(C[C@@H]1N)C2
11 | 91.2 | CCOC(=O)[C@]1(C)CCC[C@@]2(C)[C@@H]3CC[C@@]4(C)C[C@]3(CC[C@@H]21)C[C@@H]4N
12 | 68.2 | CCOC(=O)[C@]1(C)CCC[C@@]2(C)[C@@H]3CC[C@@]4(C)C[C@]3(CC[C@@H]21)c1c4[nH]c2ccccc12
13 | 92.1 | C[C@@]12CC[C@@H]3[C@@](CC[C@H]4[C@@]3(C)CCC[C@@]4(C)C(=O)O)(C/C1=N/O)C2
14 | 88.9 | CCOC(=O)[C@]1(C)CCC[C@@]2(C)[C@@H]3CC[C@@]4(C)C[C@]3(CC[C@@H]21)C/C4=N\O
15 | > 200 | CCOC(=O)[C@]1(C)CCC[C@@]2(C)[C@@H]3CC[C@@]4(C)C[C@]3(CC[C@@H]21)[C@H](COC(=O)c1ccccc1)C4=O
16 | > 200 | C=C1C(=O)[C@@]2(C)CC[C@@H]3[C@]1(CC[C@H]1[C@@]3(C)CCC[C@@]1(C)C(=O)OCC)C2
17 | 139 | C[C@@]12CC[C@@H]3[C@@](CC[C@H]4[C@@]3(C)CCC[C@@]4(C)C(=O)O)(CC(=O)O1)C2

Row | IC50 [µM] | SMILES
18 | 83.2 | C[C@]12CC[C@@H]3[C@](CC[C@H]4[C@@]3(C)CCC[C@@]4(C)C(=O)O)(C1)c1c2[nH]c2ccccc12
19 | > 200 | CCOC(=O)[C@]1(C)CCC[C@@]2(C)[C@@H]3CC[C@@]4(C)C[C@]3(CC[C@@H]21)[C@H](COC(C)=O)C4=O
20 | > 200 | C=CC(=O)O[C@@H]1C[C@]23CC[C@H]4[C@@](C)(CCC[C@@]4(C)C(=O)OCC)[C@@H]2CC[C@@]1(C)C3
21 | 149 | C[C@]12CC[C@H]3[C@]4(C)CCC[C@@](C)(C(=O)O)[C@H]4CC[C@@]3(C1)[C@H](CO)[C@H]2O
22 | 156 | C[C@@]12CC[C@@H]3[C@@](CC[C@H]4[C@@]3(C)CCC[C@@]4(C)C(=O)O)(C[C@H]1O)C2
23 | > 200 | C[C@]12CC[C@H]3[C@]4(C)CCC[C@@](C)(C(=O)OCc5ccccc5)[C@H]4CC[C@@]3(C1)[C@H](CO)[C@H]2O
24 | 132 | CCOC(=O)[C@]1(C)CCC[C@@]2(C)[C@@H]3CC[C@@]4(C)C[C@]3(CC[C@@H]21)[C@H](COC(C)=O)[C@H]4O
25 | 143 | CCOC(=O)[C@]1(C)CCC[C@@]2(C)[C@@H]3CC[C@@]4(C)C[C@]3(CC[C@@H]21)[C@H](CO)C4=O
26 | 72.4 | CCOC(=O)[C@]1(C)CCC[C@@]2(C)[C@@H]3CC[C@@]4(C)C[C@]3(CC[C@@H]21)CC(=O)N4
27 | 118 | CCOC(=O)[C@]1(C)CCC[C@@]2(C)[C@@H]3CC[C@@]4(C)C[C@]3(CC[C@@H]21)CC(=O)O4
28 | 114 | CCN[C@H]1C[C@]23CC[C@H]4[C@@](C)(CCC[C@@]4(C)C(=O)OCC)[C@@H]2CC[C@@]1(C)C3
29 | 112 | CCOC(=O)[C@]1(C)CCC[C@@]2(C)[C@@H]3CC[C@@]4(C)C[C@]3(CC[C@@H]21)[C@H](COC(=O)c1ccccc1)[C@H]4O
30 | 132 | CCOC(=O)[C@]1(C)CCC[C@@]2(C)[C@@H]3CC[C@@]4(C)C[C@]3(CC[C@@H]21)C[C@H]4O
31 | 97.2 | CC(C)OC(=O)[C@]1(C)CCC[C@@]2(C)[C@@H]3CC[C@@]4(C)C[C@]3(CC[C@@H]21)[C@H](CO)[C@H]4O
32 | 143 | C=CCOC(=O)[C@]1(C)CCC[C@@]2(C)[C@@H]3CC[C@@]4(C)C[C@]3(CC[C@@H]21)[C@H](CO)[C@H]4O
33 | 81.6 | C[C@@]12CC[C@@H]3[C@@](CC[C@H]4[C@@]3(C)CCC[C@@]4(C)C(=O)O)(CC(=O)N1)C2 [ISOSTEVIOL LACTAM]
34 | > 200 | C[C@@]12CC[C@@H]3[C@@](CC[C@H]4[C@@]3(C)CCC[C@@]4(C)C(=O)O)(CC1=O)C2 [ISOSTEVIOL]
